Screening results: PubChem BioAssay, several laboratories
PAFAH1B3 FP inh – blocks human PAF acetylhydrolase 1B catalytic subunit 3; hit rate 0.28% among 340,000; AID 492972; inhibition, % at 3.39 µM; recombinant PAFAH1B3, FP-rhodamine probe, fluorescence polarization; Q15102;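 active = inhibition above the screen-wide average of all tested compounds plus 3 SD, cut at about 25% in these data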;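 note: 0% = enzyme with DMSO only and 100% = wells lacking PAFAH1B3 protein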
Target sequence (Q15102 whole entry, looked up): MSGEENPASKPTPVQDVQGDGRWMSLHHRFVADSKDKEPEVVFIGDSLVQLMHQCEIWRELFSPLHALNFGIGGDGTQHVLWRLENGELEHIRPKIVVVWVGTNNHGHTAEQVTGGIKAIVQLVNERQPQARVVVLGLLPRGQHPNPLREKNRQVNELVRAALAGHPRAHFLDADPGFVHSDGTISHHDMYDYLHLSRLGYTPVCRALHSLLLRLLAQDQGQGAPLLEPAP
PAFAH2 FP inh – PAFAH2 (human) inhibition. Q99487. recombinant PAFAH2, FP-rhodamine activity probe, fluorescence polarization. inhibition, % at 3.39 µM. hit rate 0.99% among 340,000;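 active = inhibition above the mean over all tested compounds plus 3 SD, cut at about 30% in these data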;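 note: inhibitors block probe labeling of enzyme so polarization drops; 0% = enzyme with DMSO and 100% = wells lacking PAFAH2 protein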
GRIN3A LBD mod – modulators (binders) of human NR3A ligand-binding domain | NR3A LBD differential scanning fluorimetry, Tm shift; 0% = protein alone, 100% = glycine-bound protein | Tm shift relative to glycine control, % at 25 µM | hit rate 2.5% among 340,000 | AID 1259313;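 active = melting temperature shift of at least 10% of the positive control shift, at one fixed dose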
pPAFAH FP inh – inhibitors of human plasma PAF acetylhydrolase (pPAFAH) | hit rate 1.5% among 330,000 | recombinant pPAFAH, FP-rhodamine probe fluorescence polarization | inhibition, % at 3.39 µM | AID 463082 | Q13093;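 active = inhibition above the mean inhibition across the screen plus 3 SD, cut at about 25% in these data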;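 note: inhibitors block binding of the rhodamine activity-based probe so polarization drops; 0% = enzyme with DMSO and 100% = wells lacking pPAFAH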
UCH37 DUB inh – blocks the human deubiquitinase UCH37. purified proteasome/UCH37, Ub-AMC cleavage fluorescence. inhibition, % (no concentration beside the values). hit rate 0.33% among 330,000. AID 588478;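 active = mean inhibition over replicate wells above about 20%, limit read from the data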;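 note: 0% = compound-free wells with enzyme and 100% = wells lacking proteasome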
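Assay system: Proteasome-bound UCH37. Buffer or medium: pH 7.4 Tris-HCl (50 mM) with ovalbumin, ATP-MgCl2, DTT. Incubation: 30 min preincubation with enzyme, 25 min cleavage at room temperature. Measured by: fluorescence, ex 355 nm, em 460 nm. Read-out basis: percent inhibition. Control set: wells without proteasome as full block, compound-free enzyme plus substrate as uninhibited.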
PAFAH1B2 FP inh – PAFAH1B2 (human) inhibition | recombinant PAFAH1B2, FP-rhodamine activity probe, fluorescence polarization | inhibition, % at 3.39 µM | P68402 | hit rate 1.2% among 340,000 | AID 492953;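 active = inhibition above the mean of all tested compounds plus 3 SD, cut at about 24% in these data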;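 note: 0% = enzyme with DMSO and 100% = wells lacking PAFAH1B2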
Target sequence (P68402 whole entry, looked up): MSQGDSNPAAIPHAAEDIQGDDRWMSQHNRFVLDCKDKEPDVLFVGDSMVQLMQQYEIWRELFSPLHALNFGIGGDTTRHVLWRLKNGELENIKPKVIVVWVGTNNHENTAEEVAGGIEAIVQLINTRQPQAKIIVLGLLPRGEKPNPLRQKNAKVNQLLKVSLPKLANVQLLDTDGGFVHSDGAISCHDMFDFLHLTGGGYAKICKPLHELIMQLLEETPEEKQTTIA
An asterisk follows results filed as active; · = no result given. Shown are actives, neighbours in structure and some others; about 4.8% of the full set was active somewhere.

SMILES | PAFAH1B3 FP inh | PAFAH2 FP inh | GRIN3A LBD mod | pPAFAH FP inh | UCH37 DUB inh | PAFAH1B2 FP inh
O=C(N/N=C/c1c[nH]c2ccc(Br)cc12)c1ccn(Cc2ccc(Cl)cc2)n1 | 5 | -12 | 18* | 6 | · | 0
O=C(NCc1cccs1)c1cccc(Nc2nc3ccc(Br)cc3[nH]2)c1 | 32* | 11 | 11* | 12 | 2 | 27*
Cc1ccc(N=C2NC(=O)/C(=C/c3cccn3C)S2)cc1C | · | · | 1 | 17 | 4 | ·
CC(NO)C(=NO)c1cccs1 (centres undefined) | · | · | · | · | 3 | ·
CC(C)c1ccc(NC(=O)CN2C(=O)NC(Cc3c[nH]c4ccccc34)C2=O)cc1 (centres undefined) | 6 | 0 | 13* | 9 | 1 | 19
COc1ccc(/C=N/N2C(=O)CSC2=S)cc1Br | -9 | 0 | -5 | 29* | · | -7
O=S(=O)(c1ccc2ccccc2c1)N1CCN(C(=S)Nc2ccc(F)c(Cl)c2)CC1 | -2 | -11 | 19* | -15 | 2 | -3
Cc1ccc(-c2cc(N)n3nc(-c4ccc(C)cc4)cc3n2)cc1 | 1 | 0 | 27* | -5 | -38 | 4
Cc1ccc(NC(=S)C2=C(O)c3ccccc3N(C)S2(=O)=O)cc1 | -3 | -4 | 0 | -2 | 21* | 3
O=C(N/N=C/c1ccc[nH]1)c1ccccc1OCc1ccc(F)cc1 | 0 | 6 | 10 | 7 | · | 7
CC(C)(C)C1CCc2c(C(=O)NN=Cc3cccs3)csc2C1 (centres undefined) | · | · | · | · | 6 | ·
C(=Nc1nc2ccccc2n1CCN1CCOCC1)c1cccs1 | · | · | · | · | -2 | ·
Cc1cccc(N2CCN(C(=O)N3CCCCC3)CC2)c1C | 8 | 23 | -1 | 29* | 4 | -3
O=c1[nH]n2c(=O)c3c([nH]c2c1N=Nc1cccc(C(F)(F)F)c1)CCCC3 | 16 | 24 | -1 | 28* | 15 | 30*
COc1cc2cc(-c3ccc(OC)c(OC)c3C)nc(N)c2cc1OC | · | · | -1 | 1 | -16 | ·
COc1ccc(NC(=O)Cc2cccc(F)c2)cc1S(=O)(=O)Nc1ccccc1Cl | 5 | 2 | -6 | 30* | 6 | 6
O=C(COC(=O)COc1ccc(Br)cc1)NCCC1=CCCCC1 | -5 | -1 | 12* | 11 | -1 | 30*
CCCCCCCC/C=C\CCCCCCCC(=O)O | 6 | 15 | 3 | 4 | 8 | 16
O=C(CNC(=O)c1ccncc1)NN=Cc1ccccc1[N+](=O)[O-] | · | · | · | · | 4 | ·
CS(=O)(=O)c1ccc2sc(NC(=O)c3cc4ccccc4o3)nc2c1 | 4 | -4 | 11* | 7 | -7 | 2
Cc1cc(NS(=O)(=O)c2ccc(NC(=O)c3oc4ccccc4c3C)cc2)no1 | 12 | -1 | 14* | 8 | 3 | 1
CN(C)S(=O)(=O)N1CCC(Oc2cccc(C(=O)NC3CCCCC3)c2)CC1 | 2 | 7 | 0 | 5 | 4 | 4
NC(=NCCc1ccccc1)NS(=O)(=O)c1cccs1 | 2 | 3 | 0 | -1 | 1 | 9
Cn1cc(C(=O)c2cccc(Cl)c2Cl)cc1C(=O)O | 2 | 4 | -4 | 4 | 6 | 1
COc1ccc(C(=O)n2nc(-c3ccccc3)nc2SC)cc1 | -3 | 3 | 17* | · | 5 | 1
SMILES | PAFAH1B3 FP inh | PAFAH2 FP inh | GRIN3A LBD mod | pPAFAH FP inh | UCH37 DUB inh | PAFAH1B2 FP inh
Cc1cc(C)cc(NCc2cc(=O)oc3cc(-c4ccccc4)c(O)cc23)c1 | 8 | 0 | 0 | 5 | 3 | -2
COc1cc(C=NNC(=O)Cc2nnc(N)s2)cc(OC)c1OC | · | · | · | · | 3 | ·
O=C(CSc1nc2ccccc2s1)NN=Cc1cc([N+](=O)[O-])ccc1O | · | · | · | · | 7 | ·
O=C(O)c1ccccc1NC(c1ccccc1)c1ccc(Cl)cc1 (centres undefined) | 12 | 3 | -22 | 16 | · | 41*
Cc1cc(C(=O)NN=Cc2c[nH]c3ccccc23)c(C)o1 | · | · | · | · | 6 | ·
Cn1cccc1-c1cc(C(=O)N/N=C/c2ccc(Cl)cc2)[nH]n1 | 11 | -8 | 19* | 9 | · | 3
Oc1cccc(C=NNc2cccc3cccnc23)c1 | · | · | · | · | -8 | ·
Cc1nc(-c2cccc(NC(=O)c3ccc(-n4cccn4)cc3)c2)cs1 | 5 | -4 | 16* | -3 | 0 | 6
